PERK inh = block of dimerizer-induced PERK translation repression, primary screen, PERK inhibitor project, CHO PERK-DD cells, SEAP luminescence, HTS | hit rate 0.17% among 220,000 | inhibition, % at 5.6 µM | CHO PERK-DD fusion, SEAP luminescence translation reporter | Eukaryotic translation initiation factor 2-alpha kinase 3 (Homo sapiens), Q9NZJ5;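 active means inhibition above the mean inhibition of all tested compounds plus 3 SD, set separately per screening campaign, cut at about 2.9% in these data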;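 further: PERK kinase domain activated by AP20187 dimerizer at 100 nM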
APP 5'UTR act = activators of APP 5'UTR luciferase reporter, primary screen, SH-SY5Y cells; SH-SY5Y APP 5'UTR luciferase reporter, luminescence; zero percent = DMSO vehicle wells; activation, % at 2 µM; hit rate 1% among 190,000; AID 1276, 2008;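 active means activation above a set limit, based on mean plus 3 SD of controls, cut at about 140% in these data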
AHR activator = AHR activators, primary screen, cell-based, luminescence, luciferase reporter, human; Aryl hydrocarbon receptor (Homo sapiens), P35869; AHR-responsive luciferase reporter cells; activation, % at 5 µM; hit rate 2.5% among 320,000; in the data active means activation above about 47%
STAT1 activator = STAT1 signaling activators, primary screen, cell-based, HTS, luciferase reporter. hit rate 2.6% among 200,000. NIH 3T3 STAT1-luciferase reporter, IFN-gamma, luminescence; 100% = IFN-gamma alone, no compound. activation (% of control), % at 5.5 µM. AID 932, 2007;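 active means activation above the screen-wide mean activation plus 3 SD, cut at about 130% in these data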
NF-kB neuron act = activators of NF-kB expression in neurons, primary screen, cell-based, HTS | human neuronal cells, NF-kB reporter expression; stronger effect = higher value | fold change at 12.5 µM | hit rate 1.6% among 190,000; in the data active means fold change above about 3.3
Mdm2 ligase inh = MDM2-luciferase reporter signal enhancers, primary screen, MDM2 E3 ligase inhibitor project, cell-based, luminescence, 1536-well; signal enhancement, % at 5 µM; E3 ubiquitin-protein ligase Mdm2 (Homo sapiens), Q00987; cell-based MDM2 ubiquitination luciferase reporter, 2 h; 0 = plate control, 100 = twice control, blank-subtracted; hit rate 0.11% among 210,000;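 active means signal enhancement of 30% or more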;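 further: luminescence tracks abundance of the self-degrading MDM2-luciferase fusion protein; higher signal means inhibition of MDM2 E3 ligase activity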
Target sequence (Q00987 whole entry, looked up, the tested form may be a part): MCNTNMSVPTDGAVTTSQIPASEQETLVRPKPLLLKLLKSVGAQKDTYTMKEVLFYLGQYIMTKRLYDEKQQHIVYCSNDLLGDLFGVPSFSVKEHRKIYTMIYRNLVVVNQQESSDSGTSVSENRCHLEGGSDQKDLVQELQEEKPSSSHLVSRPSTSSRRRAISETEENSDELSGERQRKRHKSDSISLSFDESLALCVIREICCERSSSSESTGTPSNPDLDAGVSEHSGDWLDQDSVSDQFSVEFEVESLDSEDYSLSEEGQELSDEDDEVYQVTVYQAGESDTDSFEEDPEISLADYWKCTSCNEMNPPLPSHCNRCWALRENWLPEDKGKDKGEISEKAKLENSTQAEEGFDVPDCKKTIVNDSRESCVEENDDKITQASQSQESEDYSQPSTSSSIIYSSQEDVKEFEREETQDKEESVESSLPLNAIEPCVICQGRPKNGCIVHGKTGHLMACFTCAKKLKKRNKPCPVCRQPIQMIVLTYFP
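Test system: mammalian cells stably expressing self-ubiquitinating, self-degrading MDM2 E3–luciferase fusion; Amount: 2000 cells in each well; Medium: DMEM; Schedule: 4 h settle plus 2 h compound, 37 °C; Technique: SteadyLite luciferase luminescence after 15 min room-temperature reagent incubation; Benchmarks: plate control and blank wells.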
Hits are given with their value; – = inactive; · = not tested or not shown. The list is not random: actives were taken first. Their share in the collection is about 4.5%.

SMILES	PERK inh	APP 5'UTR act	AHR activator	STAT1 activator	NF-kB neuron act	Mdm2 ligase inh
COc1cc(C(=O)Nc2ccccn2)cc(OC)c1OC	–	–	–	–	–	–
C(=N\Nc1nc2ccccc2[nH]1)/c1c[nH]c2ccccc12	–	–	107.8	129.8	–	–
O=C(CSc1nc2ccc(Cl)cc2[nH]1)c1cccs1	–	·	–	·	·	·
CC(C)c1ccc(NC(=O)COc2ccccn2)cc1	–	–	–	129.9	–	–
O=C(Nc1ccc(NC(=O)c2cccs2)cc1)c1ccccc1	·	·	–	·	·	·
Cc1ccc(NC(=O)c2ccc3c(c2)CCN3S(C)(=O)=O)cc1C	·	·	–	·	·	·
CC(=O)Nc1ccc(/C=C/c2noc(-c3ccccc3O)n2)cc1	·	·	–	·	·	·
Cc1ccc2nc(-c3ccccn3)oc2c1	–	176	61	–	4.5	–
O=c1[nH]cccc1-c1nc2ccccc2n1Cc1cccc(F)c1	·	·	–	·	·	·
O=C(Nc1ccc(-c2csc(Nc3cccc(C(F)(F)F)c3)n2)cc1)c1ccccc1	·	·	78	·	·	–
O=C(N/C=N/OCc1ccc(Cl)cc1Cl)NOCc1ncc(C(F)(F)F)cc1Cl	–	–	–	–	–	–
N/C(CC(=O)Nc1ccc(F)cc1F)=N\OC(=O)c1cccs1	–	·	–	·	·	–
COc1ccc2cc(CCN3C(=O)c4ccccc4C3=O)c(=O)[nH]c2c1	–	–	–	–	–	·
COc1ccc(/C=N/Nc2nc3ccccc3[nH]2)c(OC)c1OC	–	·	51.0	·	·	–
Cc1[nH]c2ccccc2c1-c1csc(NC(=O)CSCCO)n1	–	–	50	–	–	–
Cn1nnnc1SCC(=O)Nc1nc2c(s1)CCCC2	–	–	–	143	4	–
CCn1cnc2cc(NCc3ccc(C)cc3)ccc21	–	–	–	136	–	–
O=C(Nc1ccc(N2CCCCCC2)cc1)c1ccccc1Cl	–	–	–	147	4.7	–
Clc1ccc(-c2nnc(-c3ccc(Br)o3)o2)c(Cl)c1	–	–	–	138.9	–	–
Cn1c(=O)n(CCc2ccccc2)c(=O)c2c1nc1n2CCCN1CCc1ccccc1	–	–	82.8	–	–	–
CCOc1nc(Nc2ccc(OC)cc2)nc(N2CCOCC2)n1	–	–	–	–	–	–
O=C(N/N=C/c1ccccn1)c1cc(-c2ccc(Br)cc2)nc2ccccc12	–	·	–	·	·	–
CC(C)c1ccc2[nH]c(O)c(N=NC(=S)NCCc3ccccc3)c2c1	–	–	–	–	–	–
CC(c1ccncn1)N(C)Cc1nc(-c2ccc(C(F)(F)F)cc2)no1 (stereo not drawn)	–	–	–	–	–	–
O=C(Nc1ccc(Cl)cc1)c1csc(-c2ccncc2)n1	–	–	54.4	–	–	–
COC(=O)c1c(C)[nH]c(C(=O)/C=C/c2ccccc2)c1C	–	–	–	140.1	–	–
COc1ccc(-c2nc3cc([N+](=O)[O-])ccc3o2)cc1	–	170	–	150	5.2	–
Cc1ccnc(NC(=O)c2cc3ccccc3oc2=O)c1	–	151.8	–	143.8	5.93	–
COc1nnc(-c2ccc(N3CCCCC3)c(NC(C)=O)c2)c2ccccc12	–	–	77.7	–	–	–
O=C(Cc1ccccc1)N1CCCC1c1ccccc1 (stereo not drawn)	–	–	–	–	–	–
